Drawing on ChEMBL document CHEMBL4610083, “Kendomycin Cytotoxicity against Bacterial, Fungal, and Mammalian Cells Is Due to Cation Chelation” (J Nat Prod, 2020), this text covers Activity, Kapp and inhibition for three compounds.

Calls of active or inactive are those of the source. The calls are words filed in the database; no cut-off is given here. Residues, ends and D or L forms follow the SMILES beside them. *: point of attachment. Cbz = O=C(OCc1ccccc1)*

Test [1] can be described thus: Metal chelating activity assessed as compound-Fe3+ complex formation by UV-Vis spectrophotometric analysis. The essentials:
(§1)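 250 μM compound titrated with increasing metal concentrations and absorption spectra recorded. A320 measured in quadruplicate; averages fitted to a binding curve to give apparent Kapp.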

Test [2] can be described thus: Binding affinity to Cu2+ ion assessed as compound-Cu2+ formation by 1H NMR spectroscopy.
The nature of test [3]: Metal chelating activity assessed as compound-[…] complex formation by UV-Vis spectrophotometric analysis.
Test [4] in a line: Metal chelating activity assessed as compound-Fe2+ complex formation by UV-Vis spectrophotometric analysis. In outline: as §1
Test [5] in a line: Metal chelating activity assessed as compound-calcium complex formation by UV-Vis spectrophotometric analysis.
The nature of test [6]: Binding affinity to Fe2+ ion assessed as compound-Fe2+ formation by 1H NMR spectroscopy.
For test [7], the system named is Bacillus subtilis. In words: Antibacterial activity against Bacillus subtilis assessed as reduction in microbial growth in presence of FeCl2 by serial dilution method. The class given is functional, organism-based. The essentials: (§2)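 Mid-log cultures in LB back-diluted to low OD; 8-point compound serial dilution added, with or without freshly prepared 0.25 mM FeCl2 or 0.25 mM CuCl2. Incubation at 37 °C with orbital shaking at 1000 rpm. Cell density read as A600, duplicate data sets, inhibition curves fitted by regression.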

Test [8] has as its system HCT-116. In words: Inhibition of protein biogenesis in human HCT116 cells assessed as reduction in secreted protein level at 100 to 1000 nM preincubated for 30 mins followed by addition of 35S-labeled methionine/cysteine and measured after 90 mins by autoradiography. In kind it is functional, cell-based. The essentials: (§3)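 HCT116 cells seeded at 0.5 × 10^6/well and grown 24 h at 37 °C, 5% CO2. Washed, then given compound in Met/Cys-free DMEM for 30 min at 37 °C. Pulsed with 100 μCi 35S-Met/Cys for 90 min. Total protein taken by RIPA extraction of the cell pellet; secreted protein by TCA precipitation of the medium. Gels exposed to phosphor screens and scanned.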

For test [9], the system named is Saccharomyces cerevisiae. In words: Antifungal activity against Saccharomyces cerevisiae assessed as reduction in microbial growth in presence of CuCl2. In kind it is functional, organism-based. The essentials: (§4)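 Single-colony inhibition on solid medium, with or without 1 mM FeCl2 or 0.25 mM CuCl2 in the agar. Colonies washed off the plates with PBS and cell density read as A600. Inhibition curves fitted by regression.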

For test [10], the system named is Bacillus subtilis. In words: Antibacterial activity against Bacillus subtilis assessed as reduction in microbial growth in presence of CuCl2 by serial dilution method. In kind it is functional, organism-based. The essentials: as §2
In test [11] the test system is Proteasome. In words: Inhibition of proteosome in human K562 cells assessed as reduction in UbG76V-GFP degradation at 2.5 to 10 uM incubated for 4 hrs by flow cytometric analysis. The essentials: (§5)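 K562 cells carrying a lentivirally integrated, TRE2-driven UbG76V-GFP reporter. Reporter induced with 1 μg/mL doxycycline (final) 16 h before compound. Cells treated with compound or carrier for 4 h, then GFP fluorescence measured by flow cytometry.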
(In general: A flow cytometer gives signals particle by particle.)

In test [12] the test system is HCT-116. In words: Antiproliferative activity against human HCT116 cells assessed as reduction in cell viability incubated for 72 hrs in presence of FeCl2 by AlamarBlue assay. In kind it is functional, cell-based. The essentials:
(§6)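 HCT116 cells in McCoy's 5A with 10% FBS, seeded at 2500 cells/well. Dosed 16 h after plating, with or without 0.5 mM FeCl2 or 0.5 mM CuCl2. After 72 h, 10% resazurin added for 4 h, then fluorescence read (ex 580/em 620 nm). Viability given as % of carrier growth; curves from quadruplicate technical replicates.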
A general note: Alamar Blue is a resazurin reagent that responds to reducing activity.

The subject of test [13] is Proteasome. In words: Inhibition of proteosome in HEK293T cells assessed as reduction in UbG76V-GFP degradation at 250 nM incubated for 4 hrs by flow cytometric analysis. The settings on record: Homo sapiens, HEK-293T.
Test [14] has as its system HCT-116. In words: Antiproliferative activity against human HCT116 cells assessed as reduction in cell viability incubated for 72 hrs in presence of CuCl2 by AlamarBlue assay. In kind it is functional, cell-based. The essentials: as §6
The test system of test [15] is Saccharomyces cerevisiae. In words: Antifungal activity against Saccharomyces cerevisiae assessed as reduction in microbial growth in presence of FeCl2. The class given is functional, organism-based. In outline:
as §4

The subject of test [16] is HCT-116. In words: Inhibition of protein biogenesis in human HCT116 cells assessed as reduction in total protein level at 100 to 1000 nM preincubated for 30 mins followed by addition of 35S-labeled methionine/cysteine and measured after 90 mins by autoradiography. The class given is functional, cell-based. The essentials:
as §3

Test [17] is described as follows: Metal chelating activity assessed as compound-Cu2+ complex formation by UV-Vis spectrophotometric analysis. The essentials:
as §1

Test [18] deals with HCT-116. In words: Inhibition of protein biogenesis in human HCT116 cells assessed as reduction in total protein level preincubated for 30 mins followed by addition of 35S-labeled methionine/cysteine and measured after 90 mins by autoradiography. In kind it is functional, cell-based. In outline:
(§7)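 HCT116 cells seeded at 0.5 × 10^6 per well and grown 24 h at 37 °C, 5% CO2. After two washes, compound in DMEM lacking Met/Cys was added for 30 min at 37 °C, then 100 μCi 35S-Met/Cys for a further 90 min. Secreted protein was recovered from medium by TCA precipitation, total protein by RIPA extraction of washed cells. Gels were read by phosphor screen imaging.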

Test [19] relates to HCT-116. In words: Inhibition of protein biogenesis in human HCT116 cells assessed as reduction in secreted protein level preincubated for 30 mins followed by addition of 35S-labeled methionine/cysteine and measured after 90 mins by autoradiography. The class given is functional, cell-based. The essentials: as §7
Test [20] deals with Proteasome. In words: Inhibition of proteosome in human K562 cells assessed as reduction in UbG76V-GFP degradation at 2 uM incubated for 4 hrs by flow cytometric analysis. In outline: as §5

On to `CC1=C2O[C@]3(O)C=C2C(=C(O)C1=O)[C@@H]1O[C@H](CC[C@H](C)/C=C(\C)C[C@@H](C)C[C@@H]3C)[C@H](C)[C@H](O)[C@H]1C`, for which the Activity entry in [1], in test [4] and in [17] was “Dose-dependent effect” each time. Further, the Kapp in test [1] was determined as 76 µM; in test [4] it was 19 µM; in [17], 48 µM. For the same compound, the result (in [2]; in test [6]; with HCT-116 [14]) was Active. Also, the result (in [3]; in test [5]; with Bacillus subtilis [7]; in the test with Saccharomyces cerevisiae [9]; with Bacillus subtilis [10]; in the test with HCT-116 [12]) was inactive. In addition, the outcome in the test on Saccharomyces cerevisiae [15] was inactive. The inhibition entry with HCT-116 [8], with Proteasome [11], with Proteasome [13] and in the test on HCT-116 [16] was “inactive” each time.
`C[C@@H]1C[C@@H]([C@H](O)CC2CC(=O)NC(=O)C2)C(=O)[C@@H](C)C1`: the inhibition entry in the test with HCT-116 [18] and in the test on HCT-116 [19] was “Active” in each case.
As for `CC(C)C[C@@H](C=O)NC(=O)[C@H](CC(C)C)NC(=O)[C@H](CC(C)C)NC(=O)OCc1ccccc1` (Cbz-Leu-Leu-Leu-aldehyde), the inhibition entry with Proteasome [13] and in the test on Proteasome [20] was “Active” each time.
